≈ marks a conversion by molar mass, not a printed value.
Key:
Staphylococcus aureus [1] = assay: Antibacterial activity against methicillin-resistant Staphylococcus aureus USA300 by CLSI method; assay type: functional
Staphylococcus aureus [2] = assay: Antibacterial activity against cystic fibrosis isolate Staphylococcus aureus by CLSI method; assay type: functional
[3] = Growth inhibition of human K/VP.5 cells incubated for 48 hrs by NBTI cell counting analysis; assay type: functional; details: K562, 48 h
DNA gyrase [4] = target: DNA gyrase (Staphylococcus aureus, UniProt P0A0K8+P20831); assay: Inhibition of Staphylococcus aureus Gyrase supercoiling activity assessed as reduction in supercoiling pBR322 DNA by measuring relaxation by bromophenol blue staining based TAE gel method; assay type: protein-complex assay
Staphylococcus aureus [5] = assay: Antibacterial activity against Staphylococcus aureus 3527 by CLSI method; assay type: functional
Staphylococcus aureus [6] = assay: Antibacterial activity against Staphylococcus aureus ATCC 29213 by CLSI method; assay type: functional
DNA gyrase [7] = target: DNA gyrase (Staphylococcus aureus, UniProt P0A0K8+P20831, D83N); assay: Inhibition of Staphylococcus aureus DNA Gyrase D83N mutant assessed as reduction in supercoiling pBR322 DNA by measuring relaxation by bromophenol blue staining based TAE gel method
Staphylococcus aureus [8] = assay: Antibacterial activity against Staphylococcus aureus harbouring GyrA D83N mutant by CLSI method; assay type: functional
Topoisomerase IV = Topoisomerase IV (Staphylococcus aureus, UniProt P0C1S7+P0C1U9); assay: Inhibition of Staphylococcus aureus topoisomerase IV decatenation activity using kDNA as substrate by ethidium bromide/bromophenol blue staining based agarose gel electrophoresis analysis; assay type: protein-complex assay
Staphylococcus aureus [9] = assay: Selectivity index, ratio of IC50 for inhibition of Staphylococcus aureus topoisomerase IV decatenation activity to IC50 for inhibition of Staphylococcus aureus DNA gyrase supercoiling activity
Method in brief: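 Both IC50s were measured in gel-based assays with S. aureus enzymes: supercoiling inhibition for DNA gyrase and decatenation inhibition for TopoIV. The ratio is TopoIV IC50 divided by gyrase IC50.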

Staphylococcus aureus [10] = assay: Selectivity ratio of IC50 for inhibition of Staphylococcus aureus Gyrase D83N mutant to IC50 for inhibition of Staphylococcus aureus Gyrase
Method in brief: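 Ratio of two IC50s: the IC50 from the D83N mutant gyrase supercoiling assay (commercial kit) divided by the IC50 from the gel-based wild-type S. aureus gyrase supercoiling assay.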

Streptococcus pneumoniae = assay: Antibacterial activity against Streptococcus pneumoniae by CLSI method; assay type: functional
Enterococcus sp. = assay: Antibacterial activity against Enterococcus sp. by CLSI method; assay type: functional
Staphylococcus aureus [11] = assay: Antibacterial activity against Staphylococcus aureus by CLSI method; assay type: functional
Method in brief: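 MICs were determined by broth microdilution per CLSI guidelines, in triplicate at minimum. Strains were S. aureus ATCC 29213, MRSA USA300 and a cystic fibrosis respiratory isolate, and ranges are given where seen.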

Acinetobacter baumannii = assay: Antibacterial activity against Acinetobacter baumannii by CLSI method; assay type: functional

SMILES	MIC (Staphylococcus aureus [1])	MIC (Staphylococcus aureus [2])	IC50 [3]	IC50 (DNA gyrase [4])	MIC (Staphylococcus aureus [5])	MIC (Staphylococcus aureus [6])	IC50 (DNA gyrase [7])	MIC (Staphylococcus aureus [8])	IC50 (Topoisomerase IV)	Ratio IC50 (Staphylococcus aureus [9])	Ratio IC50 (Staphylococcus aureus [10])	MIC50 (Streptococcus pneumoniae)	MIC50 (Enterococcus sp.)	MIC50 (Staphylococcus aureus [11])	MIC50 (Acinetobacter baumannii)
COc1ccc2ncc(F)c(C[C@H](O)[C@H]3OC[C@H](NCc4cc5c(cn4)OCS5)CO3)c2n1	0.125 µg/mL (≈ 0.263 µM)	0.25 µg/mL (≈ 0.527 µM)	118 µM	99 nM	0.125 µg/mL (≈ 0.263 µM)	0.06 µg/mL (≈ 0.126 µM)	5.9 µM	1 µg/mL (≈ 2.11 µM)	0.43 µM	–	–	–	–	–	–
COc1ccc2ncc(F)c(C[C@H](O)[C@H]3OC[C@H](NCc4cnc5c(n4)OCCO5)CO3)c2n1	1 µg/mL (≈ 2.11 µM)	0.125 µg/mL (≈ 0.264 µM)	–	360 nM	1 µg/mL (≈ 2.11 µM)	0.25 µg/mL (≈ 0.528 µM)	29 µM	8 µg/mL (≈ 16.9 µM)	19 µM	52	80	–	–	–	–
COc1ccc2ncc(F)c(C[C@H](O)[C@H]3OC[C@H](NCc4cc5c(nn4)OCCS5)CO3)c2c1	0.5 µg/mL (≈ 1.02 µM)	0.25 µg/mL (≈ 0.512 µM)	–	56 nM	0.5 µg/mL (≈ 1.02 µM)	0.25 µg/mL (≈ 0.512 µM)	19 µM	8 µg/mL (≈ 16.4 µM)	4.8 µM	87	336	1 µg/mL (≈ 2.05 µM)	0.25 µg/mL (≈ 0.512 µM)	0.5 µg/mL (≈ 1.02 µM)	> 64 µg/mL
COc1ccc2ncc(F)c(C(O)C[C@H]3OC[C@H](NCc4cc5c(nn4)OCCS5)CO3)c2c1 (mixture of isomers)	1 µg/mL (≈ 2.05 µM)	1 µg/mL (≈ 2.05 µM)	> 200 µM	370 nM	1 µg/mL (≈ 2.05 µM)	0.5 µg/mL (≈ 1.02 µM)	–	16 µg/mL (≈ 32.8 µM)	11 µM	–	–	–	–	–	–
COc1ccc2ncc(F)c(C(O)C[C@H]3OC[C@H](NCc4ccc5c(c4)OCCO5)CO3)c2n1 (mixture of isomers)	0.25 µg/mL (≈ 0.53 µM)	0.5 µg/mL (≈ 1.06 µM)	39.2 µM	22 nM	≤ 0.25 µg/mL	≤ 0.25 µg/mL	–	8 µg/mL (≈ 17 µM)	3.2 µM	–	–	–	–	–	–
COc1ccc2ncc(F)c(C(O)C[C@H]3OC[C@H](NCc4ccc(Cl)c(Cl)c4)CO3)c2c1 (mixture of isomers)	0.5 µg/mL (≈ 1.04 µM)	0.5 µg/mL (≈ 1.04 µM)	24.5 µM	160 nM	≤ 0.25 µg/mL	≤ 0.25 µg/mL	–	4 µg/mL (≈ 8.31 µM)	8.1 µM	–	–	–	–	–	–
COc1ccc2ccc(F)c(C[C@H](O)[C@H]3OC[C@H](NCc4cc5c(nn4)OCCS5)CO3)c2n1	0.5 µg/mL (≈ 1.02 µM)	0.25 µg/mL (≈ 0.512 µM)	–	120 nM	0.5 µg/mL (≈ 1.02 µM)	0.25 µg/mL (≈ 0.512 µM)	12 µM	4 µg/mL (≈ 8.19 µM)	4.6 µM	39	99	–	–	–	–
COc1ccc2ncc(F)c(C[C@H](O)[C@H]3OC[C@H](NCc4cc5c(nn4)OCCO5)CO3)c2c1	2 µg/mL (≈ 4.23 µM)	0.5 µg/mL (≈ 1.06 µM)	–	840 nM	2 µg/mL (≈ 4.23 µM)	1 µg/mL (≈ 2.12 µM)	51 µM	16 µg/mL (≈ 33.9 µM)	8.5 µM	10	60	–	–	–	–
COc1ccc2ncc(F)c(C(O)C[C@H]3OC[C@H](NCc4ccc(C)cc4)CO3)c2c1 (mixture of isomers)	0.5 µg/mL (≈ 1.17 µM)	0.5 µg/mL (≈ 1.17 µM)	21.7 µM	110 nM	0.5 µg/mL (≈ 1.17 µM)	0.125 µg/mL (≈ 0.293 µM)	–	16 µg/mL (≈ 37.5 µM)	14 µM	–	–	–	–	–	–
COc1ccc2ncc(F)c(C(O)C[C@H]3OC[C@H](NCc4ccc(Cl)c(Cl)c4)CO3)c2n1 (mixture of isomers)	0.25 µg/mL (≈ 0.518 µM)	0.25 µg/mL (≈ 0.518 µM)	–	220 nM	≤ 0.25 µg/mL	0.125 µg/mL (≈ 0.259 µM)	–	4 µg/mL (≈ 8.29 µM)	0.6 µM	2.7	–	–	–	–	–
COc1ccc2ncc(F)c(C[C@H](O)[C@H]3OC[C@H](NCc4ccc(C)cc4)CO3)c2n1	≤ 0.25 µg/mL	0.25 µg/mL (≈ 0.585 µM)	46.9 µM	160 nM	≤ 0.25 µg/mL	0.125 µg/mL (≈ 0.292 µM)	6.5 µM	8 µg/mL (≈ 18.7 µM)	2.7 µM	–	–	–	–	–	–
COc1ccc2ncc(F)c(C[C@H](O)[C@H]3OC[C@H](NCc4ccc5c(c4)OCCO5)CO3)c2c1	0.125 µg/mL (≈ 0.266 µM)	0.25 µg/mL (≈ 0.531 µM)	–	31 nM	0.125 µg/mL (≈ 0.266 µM)	0.125 µg/mL (≈ 0.266 µM)	2.2 µM	4 µg/mL (≈ 8.5 µM)	2.3 µM	73	72	1 µg/mL (≈ 2.13 µM)	0.06 µg/mL (≈ 0.128 µM)	0.06 µg/mL (≈ 0.128 µM)	64 µg/mL (≈ 136 µM)
COc1ccc2ncc(F)c(C[C@H](O)[C@H]3OC[C@H](NCc4ccc5c(n4)NC(=O)CO5)CO3)c2c1	0.25 µg/mL (≈ 0.516 µM)	0.5 µg/mL (≈ 1.03 µM)	> 50 µM	84 nM	0.25 µg/mL (≈ 0.516 µM)	0.5 µg/mL (≈ 1.03 µM)	1.9 µM	4 µg/mL (≈ 8.26 µM)	1.3 µM	–	–	–	–	–	–

From ChEMBL document CHEMBL4837261, “Optimization of TopoIV Potency, ADMET Properties, and hERG Inhibition of 5-Amino-1,3-dioxane-Linked Novel Bacterial Topoisomerase Inhibitors: Identification of a Lead with In Vivo Efficacy against MRSA” (J Med Chem, 2021)
